# What was measured:
# [1] = tested on: (CUG)960 foci in HeLa cells transfected with DMPK-CUG960 and GFP-MBNL1; test: FISH / confocal microscopy of ribonuclear foci in fixed DM1 cell model; format: cell-based; conditions: 50 µM, 48 h
# Summary of the method: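 HeLa cells (ca. 120,000/well, on coverslips) were co-transfected next day at 70–80% confluence with 500 ng DMPK–CUG960 (or CUG0 control) and 500 ng GFP-MBNL1 plasmids using Lipofectamine. After 4 h the medium was changed and test compound added (20–100 µM) for two days; 50 µM spermine served as the control compound. Cells were fixed (4% PFA), permeabilized and probed with Cy3-(CAG)10 for 2 h at 37 °C. Nuclei were stained with TO-PRO-3 and scored by confocal microscopy; results are mean ± standard error of ≥3 independent experiments with two-tailed p-values.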
# [2] = tested on: insulin receptor (IR) pre-mRNA alternative splicing; test: IR splicing assay; format: cell-based; conditions: 50 µM, DM1 cell model
structure (smiles),measurement,setting,value
"NCCCNCCCCNCCCN [spermine, reference compound]",effect on (CUG)960 foci,[1],no effect
same,effect on the IR mis-splicing,[2],no effect
